According to ChEMBL document CHEMBL4311940, “Design, Synthesis, and Biological Evaluation of 4-Methyl Quinazoline Derivatives as Anticancer Agents Simultaneously Targeting Phosphoinositide 3-Kinases and Histone Deacetylases” (J Med Chem, 2019):
The source made the active and inactive calls. The rule behind the calls is not given here.

How the values were obtained:
[1] = target: Histone deacetylase (Homo sapiens) (UniProt Q13547+O15379+Q9UBN7+Q92769+Q9UQL6+Q8WUI4+Q9BY41+Q96DB2+P56524+Q9UKV0+Q969S8); assay: Inhibition of HDAC in human HCT116 cells assessed as increase in acetylated p53 levels after 16 hrs by Western blot analysis; type: cell-based
Procedure, shortened: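 HCT116 cells lysed in RIPA after washes in cold PBS. 40 μg protein run on 10−12% SDS-PAGE and transferred to nitrocellulose. Membrane blocked in 5% milk/TBST for 0.5 h, primary antibodies 1:1000 overnight at 4 °C, secondary 1:1000 for 1 h, ECL detection.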

Histone deacetylase 1 = Histone deacetylase 1 (Homo sapiens, UniProt Q13547); assay: Inhibition of recombinant C-terminal His/FLAG-tagged HDAC1 (unknown origin) expressed in baculovirus infected Sf9 insect cells using Ac-peptide as substrate preincubated for 15 mins followed by substrate addition and measured after 1 hr
Histone deacetylase 1, sequence (Q13547 whole entry): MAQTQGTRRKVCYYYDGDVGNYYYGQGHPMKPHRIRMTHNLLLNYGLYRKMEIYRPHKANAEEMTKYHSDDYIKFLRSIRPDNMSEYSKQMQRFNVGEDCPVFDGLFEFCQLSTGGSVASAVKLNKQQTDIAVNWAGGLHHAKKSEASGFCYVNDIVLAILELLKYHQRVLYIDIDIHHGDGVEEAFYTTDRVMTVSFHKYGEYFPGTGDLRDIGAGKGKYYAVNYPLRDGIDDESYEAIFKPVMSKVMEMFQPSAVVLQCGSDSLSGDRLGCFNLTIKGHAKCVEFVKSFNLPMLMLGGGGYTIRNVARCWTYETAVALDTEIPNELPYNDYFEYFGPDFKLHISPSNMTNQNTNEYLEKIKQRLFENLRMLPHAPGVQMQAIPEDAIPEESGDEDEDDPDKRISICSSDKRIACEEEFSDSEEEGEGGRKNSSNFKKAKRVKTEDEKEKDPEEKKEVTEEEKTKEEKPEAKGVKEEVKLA

[2] = Mutagenicity in Salmonella typhimurium TA97 at 5 to 500 ug/plate in absence of s9 mix by Ames test; type: toxicity; details: salmonella enterica subsp. enterica serovar typhimurium
Procedure, shortened: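 Plate incorporation method at 5, 50 and 500 μg/plate, with and without S9 activation. At least three plates per dose, incubated 72 h at 37 °C, revertants counted. Mean revertants compared with vehicle and positive controls.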

NCI-H460 = assay: Antiproliferative activity against human NCI-H460 cells after 96 hrs by MTT assay; type: functional, cell-based; details: NCI-H460, 96 h
[3] = Selectivity index, ratio of IC50 for human PBMC cells to IC50 for human HCT116 cells; type: toxicity; details: PBMC cells and HCT116 cells, read-out: Ratio IC50
Procedure, shortened: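 Ratio of IC50s from the MTT assay: PBMC or LO2 cells versus HCT116. Cells seeded at 2000/well, attached overnight at 37 °C, treated 96 h, MTT 4 h, formazan dissolved in DMSO, A570.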

Homo sapiens [4] = organism: Homo sapiens; assay: Selectivity ratio, ratio of IC50 for recombinant human PIK3CB to recombinant human His-tagged PIK3CD/PIK3R1 expressed in baculovirus expression system
Homo sapiens [5] = organism: Homo sapiens; assay: Inhibition of HDAC/PI3K in human HCT116 cells assessed as increase in cleaved caspase-3 level at 0.5 to 5 uM after 16 hrs by Western blot analysis; type: cell-based
Procedure, shortened: (§1)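 Immunoblot of HCT116 lysates (RIPA). 40 μg protein per lane on 10−12% SDS-PAGE, transferred to nitrocellulose, blocked 0.5 h in 5% milk/TBST. Primary antibodies 1:1000 overnight at 4 °C, secondary 1:1000 for 1 h, bands visualized by enhanced ECL.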

Homo sapiens [6] = organism: Homo sapiens; assay: Inhibition of PI3K in human HCT116 cells assessed as reduction in AKT phosphorylation at S473 residue at 0.5 to 5 uM after 16 hrs by Western blot analysis; type: cell-based; procedure, shortened: as §1
[7] = Drug level in tumor of human HGC27 cells xenografted in BALB/c mouse at 100 mg/kg, po measured 0.5 hrs post last dose; type: ADME, organism-based, Neoplasm; details: read-out: Drug uptake
Procedure, shortened: (§2)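 HGC-27 xenografted nude mice dosed po (0.5% cmc/Tween 80) or ip (saline); at end of treatment, 0.5 h after final dose, plasma and tumor tissue collected and compound concentration measured (ng/mL plasma, ng/g tumor).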

[8] = Drug level in BALB/c mouse plasma xenografted with human HGC27 cells at 30 mg/kg, ip measured 0.5 hrs post last dose; type: ADME, organism-based; procedure, shortened: as §2
Mus musculus [9] = assay: In vivo inhibition of PI3K in tumor of human HGC27 cells xenografted in athymic nude BALB/c mouse assessed as reduction in phosphorylated AKT expression at S473 residue by DAB staining based immunohistochemistry method; type: functional, organism-based
Procedure, shortened: (§3)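 HGC-27 xenograft tumors from treated and vehicle mice immunostained for Ki67, Ac-H3 and p-AKT(S473) (200×); integrated optical density analysed; mean ± SEM, n = 5−7, one-way ANOVA versus vehicle.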

[10] = Toxicity in athymic nude BALB/c mouse xenografted with human HGC27 cells assessed as reduction in body weight at 30 mpk, ip measured 2 times every week relative to control; type: organism-based; set-up: scale not given: the % may be the effect or the level left; details: in vivo, 30 mg/kg
[11] = Drug level in BALB/c mouse plasma xenografted with human HGC27 cells at 200 mg/kg, po measured 0.5 hrs post last dose; type: ADME, organism-based; procedure, shortened: as §2
[12] = Drug level in tumor of human HCT116 cells xenografted in athymic nude BALB/c mouse at 100 mpk, po by LC/MS/MS analysis; type: ADME, organism-based, Neoplasm; details: in vivo, 100 mg/kg
Procedure, shortened: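 HCT116 xenografted nude mice given daily oral doses; tumor tissue sampled 1 h after final dose and compound level measured (ng/g).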

Mus musculus [13] = assay: In vivo inhibition of HDAC in tumor of human HCT116 cells xenografted in athymic nude BALB/c mouse assessed as increase in acetylated histone-H3 expression by DAB staining based immunohistochemistry method; type: functional, organism-based
Procedure, shortened: (§4)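 HCT116 xenograft tumors from treated and vehicle mice stained immunohistochemically for Ki67, acetyl-H3 and p-AKT(S473) (200×); integrated optical density quantified; mean ± SEM, n = 5−7, one-way ANOVA versus vehicle.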

[14] = target: Phosphatidylinositol 4-phosphate 3-kinase C2 domain-containing subunit beta (Homo sapiens) (UniProt O00750); assay: Binding affinity to wild-type human […] length PIK3C2B (M1 to L1634 residues) expressed in mammalian expression system assessed as residual binding level at 1 uM by Kinomescan method relative to control
Phosphatidylinositol 4-phosphate 3-kinase C2 domain-containing subunit beta (Homo sapiens), sequence (O00750 whole entry, the tested form may be a part): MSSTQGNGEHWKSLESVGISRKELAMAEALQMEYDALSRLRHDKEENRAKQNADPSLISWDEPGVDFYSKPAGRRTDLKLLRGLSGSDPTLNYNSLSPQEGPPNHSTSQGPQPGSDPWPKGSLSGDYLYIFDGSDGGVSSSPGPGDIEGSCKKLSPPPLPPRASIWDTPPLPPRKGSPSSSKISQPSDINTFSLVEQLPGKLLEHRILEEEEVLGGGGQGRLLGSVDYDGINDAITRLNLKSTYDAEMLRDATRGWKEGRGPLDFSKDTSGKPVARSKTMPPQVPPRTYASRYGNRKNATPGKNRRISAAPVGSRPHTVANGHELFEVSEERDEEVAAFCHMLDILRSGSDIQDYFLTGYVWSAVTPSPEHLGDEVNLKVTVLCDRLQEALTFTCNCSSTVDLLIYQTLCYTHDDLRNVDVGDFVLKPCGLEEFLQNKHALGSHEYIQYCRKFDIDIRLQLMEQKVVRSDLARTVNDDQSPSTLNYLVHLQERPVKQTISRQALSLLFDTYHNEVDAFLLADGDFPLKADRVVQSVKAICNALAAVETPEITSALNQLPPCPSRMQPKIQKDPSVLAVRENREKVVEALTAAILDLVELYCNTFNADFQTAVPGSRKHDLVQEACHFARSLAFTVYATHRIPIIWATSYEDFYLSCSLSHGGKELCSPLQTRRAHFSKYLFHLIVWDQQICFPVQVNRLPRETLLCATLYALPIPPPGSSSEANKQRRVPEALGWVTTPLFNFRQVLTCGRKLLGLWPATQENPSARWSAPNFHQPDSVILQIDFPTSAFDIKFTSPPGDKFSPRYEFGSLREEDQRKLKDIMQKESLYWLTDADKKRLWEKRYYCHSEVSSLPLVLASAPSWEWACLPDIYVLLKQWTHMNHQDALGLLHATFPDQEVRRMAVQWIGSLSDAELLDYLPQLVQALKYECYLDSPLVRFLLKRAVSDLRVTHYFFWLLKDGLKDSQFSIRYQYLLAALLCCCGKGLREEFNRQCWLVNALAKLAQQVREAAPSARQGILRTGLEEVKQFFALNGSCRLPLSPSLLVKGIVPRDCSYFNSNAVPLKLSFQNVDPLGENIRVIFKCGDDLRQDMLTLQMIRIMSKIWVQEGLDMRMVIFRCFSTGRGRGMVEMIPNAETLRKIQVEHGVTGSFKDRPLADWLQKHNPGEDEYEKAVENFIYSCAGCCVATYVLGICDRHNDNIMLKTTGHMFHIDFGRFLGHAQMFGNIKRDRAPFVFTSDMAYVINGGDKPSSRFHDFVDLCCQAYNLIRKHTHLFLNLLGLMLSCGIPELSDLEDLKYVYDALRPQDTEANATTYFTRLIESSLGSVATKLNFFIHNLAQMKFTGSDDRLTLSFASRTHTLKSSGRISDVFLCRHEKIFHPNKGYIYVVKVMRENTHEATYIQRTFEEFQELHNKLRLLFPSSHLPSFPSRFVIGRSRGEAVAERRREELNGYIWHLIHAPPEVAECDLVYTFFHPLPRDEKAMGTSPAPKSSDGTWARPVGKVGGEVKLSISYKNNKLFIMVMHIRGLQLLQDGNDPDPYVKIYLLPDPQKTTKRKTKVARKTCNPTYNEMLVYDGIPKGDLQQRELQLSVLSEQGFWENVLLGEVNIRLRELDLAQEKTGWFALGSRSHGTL
Procedure, shortened: (§5)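 Kinomescan binding screen at 1 μM across 97 kinases.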

HGC-27 = assay: Antitumor activity against human HGC27 cells xenografted in athymic nude BALB/c mouse assessed as tumor growth inhibition at 100 mpk, po measured 2 times every week; type: functional; details: HGC-27, po, read-out: TGI
[15] = Drug metabolism in rat bile assessed as glucuronide metabolite formation at 0.74 mg/kg, iv after 1 hr by LC/MS/MS analysis; type: ADME, organism-based; details: in vivo
[16] = Drug level in tumor of human HGC27 cells xenografted in BALB/c mouse at 200 mg/kg, po measured 0.5 hrs post last dose; type: ADME, organism-based, Neoplasm; details: read-out: Drug uptake; procedure, shortened: as §2
Homo sapiens [17] = organism: Homo sapiens; assay: Inhibition of PI3K in human HCT116 cells assessed as reduction in AKT phosphorylation at T308 residue at 0.5 to 5 uM after 16 hrs by Western blot analysis; type: cell-based; procedure, shortened: as §1
[18] = target: Dual specificity tyrosine-phosphorylation-regulated kinase 1B (Homo sapiens) (UniProt Q9Y463); assay: Binding affinity to wild-type human full length DYRK1B (M1 to S629 residues) expressed in bacterial expression system assessed as residual binding level at 1 uM by Kinomescan method relative to control; procedure, shortened: as §5
Dual specificity tyrosine-phosphorylation-regulated kinase 1B (Homo sapiens), sequence (Q9Y463 whole entry, looked up, the tested form may be a part): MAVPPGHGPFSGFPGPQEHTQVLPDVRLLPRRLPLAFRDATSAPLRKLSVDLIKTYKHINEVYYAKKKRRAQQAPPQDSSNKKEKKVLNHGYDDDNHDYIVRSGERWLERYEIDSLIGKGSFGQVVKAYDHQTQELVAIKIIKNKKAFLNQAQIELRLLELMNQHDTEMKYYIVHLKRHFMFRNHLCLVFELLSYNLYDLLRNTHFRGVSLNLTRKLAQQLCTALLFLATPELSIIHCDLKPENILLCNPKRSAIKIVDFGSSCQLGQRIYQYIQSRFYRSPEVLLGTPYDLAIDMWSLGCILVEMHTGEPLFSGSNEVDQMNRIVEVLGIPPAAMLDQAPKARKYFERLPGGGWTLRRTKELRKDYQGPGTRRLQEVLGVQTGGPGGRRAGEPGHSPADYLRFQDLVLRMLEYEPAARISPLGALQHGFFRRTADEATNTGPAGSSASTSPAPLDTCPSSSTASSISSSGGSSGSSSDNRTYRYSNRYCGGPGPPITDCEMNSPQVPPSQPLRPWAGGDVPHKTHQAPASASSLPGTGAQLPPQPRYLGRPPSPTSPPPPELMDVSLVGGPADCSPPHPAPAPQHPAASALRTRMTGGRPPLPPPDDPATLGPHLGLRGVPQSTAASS

Mus musculus [19] = assay: In vivo inhibition of HDAC in tumor of human HGC27 cells xenografted in athymic nude BALB/c mouse assessed as increase in acetylated histone-H3 expression by DAB staining based immunohistochemistry method; type: functional, organism-based; procedure, shortened: as §3
Mus musculus [20] = assay: In vivo inhibition of PI3K in tumor of human HCT116 cells xenografted in athymic nude BALB/c mouse assessed as reduction in phosphorylated AKT expression at S473 residue by DAB staining based immunohistochemistry method; type: functional, organism-based; procedure, shortened: as §4
[21] = Half life in mouse plasma at 0.02 mM by LC/MS analysis; type: ADME, cell-free
Procedure, shortened: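 Spiking solution of 0.02 mM compound, 0.05 mM sodium phosphate, 0.5% BSA prewarmed 5 min at 37 °C, mixed with prewarmed mouse plasma; quenched with acetonitrile at time points; LC/MS; T1/2 = 0.693/K from ln(concentration) vs time.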

**Q.** For `COc1ccc(-c2cc(OCCN(C)c3ncc(C(=O)NO)cn3)c3ncnc(C)c3c2)cn1`, which inhibition [1] is on record?
**A.** The inhibition was “Dose-dependent effect”.

**Q.** And the IC50 (Histone deacetylase 1)?
**A.** The IC50 was 1.3 nM.

**Q.** What about the Activity [2] of the same compound?
**A.** The Activity was “Non-Toxic”.

**Q.** And the IC50 (NCI-H460)?
**A.** The IC50 was 2700 nM.

**Q.** What about the selectivity ratio [3] of the same compound?
**A.** Its selectivity ratio is 8240.

**Q.** What about the Ratio IC50 (Homo sapiens [4]) of the same compound?
**A.** The Ratio IC50 was > 5.

**Q.** Which results are given for `COc1ncc(-c2cc(OCCCCCCC(=O)NO)c3ncnc(C)c3c2)cc1F`?
**A.** inhibition (Homo sapiens [5]): Active; inhibition (Homo sapiens [6]): Active; concentration at 0.5 h [7]: 36.6 ng/g; concentration at 0.5 h [8]: 577 ng/mL; inhibition (Mus musculus [9]): Active; Activity [2]: Non-Toxic; IC50 (NCI-H460): 3000 nM; Activity [10]: 20%; concentration at 0.5 h [11]: 232 ng/mL; Drug uptake [12]: 72.7 ng/g; inhibition (Mus musculus [13]): Dose-dependent effect; Activity [14]: 27%; inhibition in vivo at 100 mg/kg (HGC-27): 15.2%; Drug metabolism [15]: Metabolite_Detected; concentration at 0.5 h [16]: 105 ng/g; inhibition (Homo sapiens [17]): Active; Activity [18]: 29%; inhibition (Mus musculus [19]): Active; inhibition (Mus musculus [20]): Dose-dependent effect; half-life at 20 µM [21]: 1.2 h
